This passage reports Ki, inhibition in vivo and IC50 results from ChEMBL document CHEMBL1157546, “3-(2-Aminocarbonylphenyl)propanoic acid analogs as potent and selective EP3 receptor antagonists. part 2: optimization of the side chains to improve in vitro and in vivo potencies” (Bioorg Med Chem, 2010).

Assay [1] concerns the target T1, Prostaglandin E2 receptor EP3 subtype (Mus musculus, UniProt P30557).
T1 sequence (P30557 whole entry): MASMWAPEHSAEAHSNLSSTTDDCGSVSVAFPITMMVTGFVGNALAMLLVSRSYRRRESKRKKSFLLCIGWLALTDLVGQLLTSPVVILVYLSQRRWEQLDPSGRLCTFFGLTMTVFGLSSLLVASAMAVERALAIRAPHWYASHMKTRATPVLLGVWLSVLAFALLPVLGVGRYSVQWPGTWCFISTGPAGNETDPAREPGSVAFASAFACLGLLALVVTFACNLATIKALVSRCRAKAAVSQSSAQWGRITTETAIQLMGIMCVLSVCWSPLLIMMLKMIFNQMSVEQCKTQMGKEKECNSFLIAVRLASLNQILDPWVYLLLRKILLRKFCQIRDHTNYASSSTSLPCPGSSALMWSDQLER
As to the kind of experiment: Displacement of [3H]PGE2 from mouse EP3 receptor expressed in CHO cell membrane. Type of assay: cell membranes. On the technique in general: Loss of bound radioactivity is the signal in a displacement assay; it reports binding, not function.

Assay [2] addresses Prostaglandin E2 receptor EP4 subtype (Mus musculus, UniProt P32240). The experiment in a line: Displacement of [3H]PGE2 from mouse EP4 receptor expressed in CHO cell membrane. Format: cell membranes.
In assay [3] the test system is Rattus norvegicus. As to the kind of experiment: Inhibition of PGE2-induced uterine contraction in intraduodenally dosed pregnant rat at 1 mg/kg. The note with it: route intraduodenal. Type of assay: functional. The method, boiled down: (§1)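 Pregnant rats with uterine pressure recorded by transducer. Once spontaneous motility was stable, compound in 0.5% methylcellulose (5 mL/kg) or vehicle given intraduodenally. PGE2 given iv 30 min later.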

The target of assay [4] is T1, Prostaglandin E2 receptor EP3 subtype. The experiment in a line: Antagonist activity at mouse EP3 receptor expressed in CHO cells assessed as inhibition of PGE2-induced increase intracellular calcium level in presence of 1% BSA by fluorimetry. Type of assay: functional, cell-based. In a few lines:
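CHO cells expressing mouse EP3 seeded at 1 × 10⁴ cells/well and grown two days in 10% FBS/αMEM (37 °C, 5% CO2). Loaded 1 h with Fura 2/AM, indomethacin and 2.5 mM probenecid, rinsed, then held 1 h dark at room temperature in HBSS with 1% BSA and 10 mM HEPES. Compound added with 10 nM PGE2. Ca²⁺ read at 340/380 nm excitation, 500 nm emission; % inhibition relative to the PGE2 response without compound.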

Assay [5] deals with T2, Prostaglandin E2 receptor EP1 subtype (Mus musculus, UniProt P35375).
T2 sequence (P35375 whole entry): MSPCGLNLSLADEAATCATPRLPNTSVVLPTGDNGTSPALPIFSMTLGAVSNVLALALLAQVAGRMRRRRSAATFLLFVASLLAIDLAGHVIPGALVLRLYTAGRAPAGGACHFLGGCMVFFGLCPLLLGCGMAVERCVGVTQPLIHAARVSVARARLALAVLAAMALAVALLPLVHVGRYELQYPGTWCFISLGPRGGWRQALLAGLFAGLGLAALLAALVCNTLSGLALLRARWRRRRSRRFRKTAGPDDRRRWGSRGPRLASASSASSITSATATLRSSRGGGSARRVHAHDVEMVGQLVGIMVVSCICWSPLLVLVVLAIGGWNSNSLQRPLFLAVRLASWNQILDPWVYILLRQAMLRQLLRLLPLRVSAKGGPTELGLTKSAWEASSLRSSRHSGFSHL
The experiment in a line: Displacement of [3H]PGE2 from mouse EP1 receptor expressed in CHO cell membrane. Type of assay: cell membranes.

Assay [6] deals with Prostaglandin E2 receptor EP2 subtype (Mus musculus, UniProt Q62053). As to the kind of experiment: Displacement of [3H]PGE2 from mouse EP2 receptor expressed in CHO cell membrane. Format: cell membranes.
In assay [7] the test system is Rattus norvegicus. As to the kind of experiment: Inhibition of PGE2-induced uterine contraction in intraduodenally dosed pregnant rat at 0.3 mg/kg. Format: functional. The note with it: route intraduodenal. In a few lines:
as §1

SMILES strings stand for the structures.

Sequence of Prostaglandin E2 receptor EP2 subtype (Q62053 whole entry): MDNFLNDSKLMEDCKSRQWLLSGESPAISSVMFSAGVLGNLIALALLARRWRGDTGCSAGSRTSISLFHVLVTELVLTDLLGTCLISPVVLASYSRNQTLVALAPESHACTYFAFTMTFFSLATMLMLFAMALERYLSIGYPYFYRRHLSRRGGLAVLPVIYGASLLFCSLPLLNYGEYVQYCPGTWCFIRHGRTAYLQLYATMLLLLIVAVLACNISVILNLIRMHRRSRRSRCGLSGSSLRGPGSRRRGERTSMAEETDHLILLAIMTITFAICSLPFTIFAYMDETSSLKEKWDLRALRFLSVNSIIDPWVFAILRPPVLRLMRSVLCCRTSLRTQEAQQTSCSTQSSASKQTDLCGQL
Sequence of Prostaglandin E2 receptor EP4 subtype (P32240 whole entry): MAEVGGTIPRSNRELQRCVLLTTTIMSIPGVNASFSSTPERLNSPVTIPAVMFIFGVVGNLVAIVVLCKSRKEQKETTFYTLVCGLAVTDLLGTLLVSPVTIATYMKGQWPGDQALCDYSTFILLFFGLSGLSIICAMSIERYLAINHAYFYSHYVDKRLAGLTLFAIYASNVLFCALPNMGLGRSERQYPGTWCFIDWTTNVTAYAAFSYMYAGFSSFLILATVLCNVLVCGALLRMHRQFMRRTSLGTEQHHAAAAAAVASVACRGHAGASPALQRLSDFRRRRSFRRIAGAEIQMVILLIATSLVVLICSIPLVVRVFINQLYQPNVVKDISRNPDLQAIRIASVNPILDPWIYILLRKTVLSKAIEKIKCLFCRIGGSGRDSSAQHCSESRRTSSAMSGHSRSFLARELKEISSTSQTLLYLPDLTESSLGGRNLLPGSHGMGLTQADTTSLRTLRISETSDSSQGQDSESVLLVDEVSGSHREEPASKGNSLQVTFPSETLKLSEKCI

Usually Ki stands for a dissociation constant, usually derived from enzyme kinetics or from competition with a known ligand. One may read the inhibition in vivo as the change of the read-out against control, counted positive when it falls. The low end stands for a weak effect, the high end for a strong effect. As usually defined, the IC50 is the point on the concentration scale where inhibition reaches its midpoint. On to `Cc1cc(C(CC(C)C)NC(=O)c2cc(COc3ccccc3)ccc2CCC(=O)O)ccc1F` (configuration not stated), for which the Ki is 0.16 nM in assay [1], 630 nM in assay [2], over 10000 nM in assay [5] and over 10000 nM in assay [6]. The compound also showed an inhibition in vivo at 1 mg/kg in assay [3] of 73%. For the same compound, in assay [4], the IC50 turned out to be 18 nM. In assay [7], this compound registered an inhibition in vivo at 0.3 mg/kg of 31%.
